Source: article PMC3698760 (Journal of the American Heart Association: Cardiovascular …, 2013)
Values belong to the substance of their own block, whether it stands above or below them.

How the values were obtained:
apoE‐deficient mice [1] = assay: Plasma lipid profiles by enzymatic assay, 16-week treatment; format: in vivo; settings: scrambled peptides i.p. 16 weeks, n=7; high-fat-fed apoE-deficient mice; mean±SD
Method in brief: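 Overnight-fasting plasma taken after 16 weeks from 19 of 23 high-fat-fed apoE−/− mice. Dosing was i.p. 3 times weekly with scrambled peptide or test peptide at 10 or 50 mg/kg per day. Total cholesterol, triglyceride and HDL cholesterol were measured by enzymatic assay; mean±SD.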

apoE‐deficient mice [2] = assay: Plasma lipoprotein profiles analyzed by HPLC, 16-week treatment; format: in vivo; settings: scrambled peptides i.p. 16 weeks, n=7, mean±SD
Method in brief: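 Plasma from apoE−/− mice after 16-week i.p. dosing (3 times weekly) was separated by HPLC into 20 particle-size subfractions. Each subfraction was assayed enzymatically for total cholesterol, free cholesterol, triglycerides and phospholipids; mean±SD.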

[3] = test system: apoE−/− mice fed a high‐fat diet; assay: Aortic atherosclerotic lesion formation, 16-week treatment; format: in vivo; settings: scrambled FAMP i.p. 3 times per week, 16 weeks; Oil Red O; mean±SD
Method in brief: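 Male apoE−/− mice, bought at six weeks, fed a high-fat diet (0.5% cholesterol, 10% fat) and dosed i.p. 3 times per week for 16 weeks: test peptide at 10 or 50 mg/kg per day, or scrambled peptide. Whole aortas were then stained with Oil Red O. Lesion area was scored by image analysis as percentage of aorta from ascending aorta to abdominal bifurcation.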

A172 human glioblastoma = assay: Cellular cholesterol efflux in A172 human cells; format: cell-based; settings: 4 hours
Method in brief: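 A172 human glioblastoma cells were grown in DMEM with 10% FBS and antibiotics, then labelled with ³H‑cholesterol. Efflux ran in serum‑free medium with 0.2% BSA, 5 μmol/L T0901317 and 5 μmol/L 9‑cis‑retinoic acid, with or without 10 μmol/L probucol. Acceptor was human apoA‑I or test peptide at 20 μg/mL, or a molar dose series, for 4 h. n=4–5; mean±SD.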

[4] = test system: monocyte‐derived macrophages from an ABCA1‐deficient Tangier disease patient; format: cell-based, human; settings: 20 μg/mL, 4 hours, n=4
Method in brief: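 Peripheral blood monocyte‑derived macrophages came from a healthy volunteer and a Tangier disease patient, with ethics approval and written consent. Cells were isolated by Lymphoprep density separation and labelled with ³H‑cholesterol. Efflux was run in serum‑free 0.2% BSA medium with or without 20 μg/mL human apoA‑I or test peptide for 4 h. n=4; mean±SD.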

ABCA1 = ABCA1 (Homo sapiens, UniProt O95477); assay: Probucol-inhibitable, ABCA1-specific cholesterol efflux in A172 cells; format: cell-based; settings: probucol 10 μmol/L
ABCA1, sequence (O95477 whole entry): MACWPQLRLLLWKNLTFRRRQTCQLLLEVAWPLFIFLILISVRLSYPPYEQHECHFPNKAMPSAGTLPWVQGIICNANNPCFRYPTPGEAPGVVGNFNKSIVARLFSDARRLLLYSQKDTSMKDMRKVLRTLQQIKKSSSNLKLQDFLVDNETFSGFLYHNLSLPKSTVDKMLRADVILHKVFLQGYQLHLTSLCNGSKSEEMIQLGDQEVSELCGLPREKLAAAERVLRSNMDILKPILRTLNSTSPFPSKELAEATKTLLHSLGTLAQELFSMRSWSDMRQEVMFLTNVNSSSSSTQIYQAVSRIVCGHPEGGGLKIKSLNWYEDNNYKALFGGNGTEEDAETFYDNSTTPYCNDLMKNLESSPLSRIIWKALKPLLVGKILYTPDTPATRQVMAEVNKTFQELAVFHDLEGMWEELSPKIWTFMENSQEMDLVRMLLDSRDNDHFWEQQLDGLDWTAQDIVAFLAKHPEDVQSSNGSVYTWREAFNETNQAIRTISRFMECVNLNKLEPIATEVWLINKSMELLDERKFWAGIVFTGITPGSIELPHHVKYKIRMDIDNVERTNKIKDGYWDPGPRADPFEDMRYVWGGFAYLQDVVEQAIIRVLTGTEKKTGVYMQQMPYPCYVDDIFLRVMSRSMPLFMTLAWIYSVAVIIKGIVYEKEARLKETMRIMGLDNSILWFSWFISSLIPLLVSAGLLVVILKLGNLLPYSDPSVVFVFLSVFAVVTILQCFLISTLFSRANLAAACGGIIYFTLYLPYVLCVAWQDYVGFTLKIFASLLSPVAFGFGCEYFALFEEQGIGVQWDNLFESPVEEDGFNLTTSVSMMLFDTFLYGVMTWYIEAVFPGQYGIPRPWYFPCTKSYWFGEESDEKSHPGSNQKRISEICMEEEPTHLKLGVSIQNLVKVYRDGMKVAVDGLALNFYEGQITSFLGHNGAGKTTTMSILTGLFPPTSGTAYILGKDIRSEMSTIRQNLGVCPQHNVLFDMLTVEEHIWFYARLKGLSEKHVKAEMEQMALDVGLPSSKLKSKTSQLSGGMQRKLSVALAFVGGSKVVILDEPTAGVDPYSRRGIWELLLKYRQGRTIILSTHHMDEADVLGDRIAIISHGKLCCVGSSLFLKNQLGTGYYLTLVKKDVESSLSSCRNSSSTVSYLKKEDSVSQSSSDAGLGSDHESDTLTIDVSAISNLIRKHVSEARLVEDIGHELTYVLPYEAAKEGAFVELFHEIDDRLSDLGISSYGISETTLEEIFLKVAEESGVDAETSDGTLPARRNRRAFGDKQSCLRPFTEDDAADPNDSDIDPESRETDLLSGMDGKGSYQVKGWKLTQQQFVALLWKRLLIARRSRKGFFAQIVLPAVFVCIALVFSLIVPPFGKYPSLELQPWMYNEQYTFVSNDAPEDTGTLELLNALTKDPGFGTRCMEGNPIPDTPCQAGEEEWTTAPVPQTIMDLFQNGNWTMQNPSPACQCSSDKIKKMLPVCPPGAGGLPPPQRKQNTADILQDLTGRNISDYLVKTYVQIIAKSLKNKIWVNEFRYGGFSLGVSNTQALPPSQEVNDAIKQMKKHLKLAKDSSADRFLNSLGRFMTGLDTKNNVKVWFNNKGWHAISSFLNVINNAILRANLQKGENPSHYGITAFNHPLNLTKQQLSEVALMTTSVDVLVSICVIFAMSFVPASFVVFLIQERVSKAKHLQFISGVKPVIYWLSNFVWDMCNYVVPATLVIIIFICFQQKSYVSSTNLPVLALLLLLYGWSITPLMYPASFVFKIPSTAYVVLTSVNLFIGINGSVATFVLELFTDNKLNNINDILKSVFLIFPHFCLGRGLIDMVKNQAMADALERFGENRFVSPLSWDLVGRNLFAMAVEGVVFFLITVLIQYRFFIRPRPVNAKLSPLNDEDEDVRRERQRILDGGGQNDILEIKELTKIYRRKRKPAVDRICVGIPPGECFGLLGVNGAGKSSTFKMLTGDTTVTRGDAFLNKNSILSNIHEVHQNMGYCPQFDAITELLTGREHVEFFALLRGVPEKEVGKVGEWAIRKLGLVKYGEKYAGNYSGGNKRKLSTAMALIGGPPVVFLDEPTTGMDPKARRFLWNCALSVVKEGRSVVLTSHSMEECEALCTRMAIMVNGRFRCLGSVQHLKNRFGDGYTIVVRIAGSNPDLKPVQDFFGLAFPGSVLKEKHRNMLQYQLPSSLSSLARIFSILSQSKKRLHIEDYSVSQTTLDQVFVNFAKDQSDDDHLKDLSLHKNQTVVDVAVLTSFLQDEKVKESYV
Method in brief: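 A172 glioblastoma cells, labelled with ³H-cholesterol, were held in serum-free 0.2% BSA medium with 5 μmol/L T0901317 and 5 μmol/L 9-cis-retinoic acid. Cells were exposed for 4 h to 20 μg/mL acceptor, with or without 10 μmol/L probucol. ABCA1-dependent efflux was taken as the probucol-inhibitable fraction.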

Circular dichroism = format: physicochemical; settings: CD spectra in water, 200 to 260 nm
Method in brief: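 Spectra of peptides and human apoA-I (17.8 to 178 μmol/L) recorded at 25°C in a thermostatted quartz cell with 0.1 mm path length, scanning 200–260 nm. Results expressed as mean residue ellipticity (deg cm² dmol⁻¹).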

Substance: H-ATEFLHLLLLKLLKKKEDELLAYA-OH [Scrambled FAMP, reference compound]
HDL Cholesterol (apoE‐deficient mice [1]): 12.6 ± 4.8 mg/dL
Total Cholesterol (apoE‐deficient mice [1]): 1373.9 ± 499.2 mg/dL
Triglyceride (apoE‐deficient mice [1]): 119.9 ± 21.7 mg/dL
Cholesterol, CM (>80 nm) (apoE‐deficient mice [2]): 106.2 ± 47.8 mg/dL
Cholesterol, HDL (8 to 16 nm) (apoE‐deficient mice [2]): 23.0 ± 4.5 mg/dL
Cholesterol, HDL Subfractions Intermediate Particles (apoE‐deficient mice [2]): 12.0 ± 3.4 mg/dL
Cholesterol, HDL Subfractions Large Particles (apoE‐deficient mice [2]): 7.2 ± 1.5 mg/dL
Cholesterol, HDL Subfractions Small Particles (apoE‐deficient mice [2]): 3.8 ± 0.5 mg/dL
Cholesterol, LDL (16 to 30 nm) (apoE‐deficient mice [2]): 165.3 ± 25.4 mg/dL
Cholesterol, VLDL (30 to 80 nm) (apoE‐deficient mice [2]): 423.7 ± 96.1 mg/dL
Free cholesterol, CM (>80 nm) (apoE‐deficient mice [2]): 44.9 ± 20.5 mg/dL
Free cholesterol, HDL (8 to 16 nm) (apoE‐deficient mice [2]): 12.5 ± 1.4 mg/dL
Free cholesterol, HDL Subfractions Intermediate Particles (apoE‐deficient mice [2]): 5.1 ± 0.5 mg/dL
Free cholesterol, HDL Subfractions Large Particles (apoE‐deficient mice [2]): 5.7 ± 1.1 mg/dL
Free cholesterol, HDL Subfractions Small Particles (apoE‐deficient mice [2]): 1.7 ± 0.2 mg/dL
Free cholesterol, LDL (16 to 30 nm) (apoE‐deficient mice [2]): 80.9 ± 10.1 mg/dL
Free cholesterol, VLDL (30 to 80 nm) (apoE‐deficient mice [2]): 179.8 ± 35.9 mg/dL
Phospholipids, CM (>80 nm) (apoE‐deficient mice [2]): 53.0 ± 22.3 mg/dL
Phospholipids, HDL (8 to 16 nm) (apoE‐deficient mice [2]): 45.5 ± 10.3 mg/dL
Phospholipids, HDL Subfractions Intermediate Particles (apoE‐deficient mice [2]): 28.1 ± 7.4 mg/dL
Phospholipids, HDL Subfractions Large Particles (apoE‐deficient mice [2]): 12.4 ± 3.3 mg/dL
Phospholipids, HDL Subfractions Small Particles (apoE‐deficient mice [2]): 5.0 ± 1.7 mg/dL
Phospholipids, LDL (16 to 30 nm) (apoE‐deficient mice [2]): 133.6 ± 20.5 mg/dL
Phospholipids, VLDL (30 to 80 nm) (apoE‐deficient mice [2]): 228.2 ± 40.0 mg/dL
Triglyceride, CM (>80 nm) (apoE‐deficient mice [2]): 13.9 ± 7.5 mg/dL
Triglyceride, HDL (8 to 16 nm) (apoE‐deficient mice [2]): 3.3 ± 0.8 mg/dL
Triglyceride, HDL Subfractions Intermediate Particles (apoE‐deficient mice [2]): 1.5 ± 0.5 mg/dL
Triglyceride, HDL Subfractions Large Particles (apoE‐deficient mice [2]): 0.6 ± 0.2 mg/dL
Triglyceride, HDL Subfractions Small Particles (apoE‐deficient mice [2]): 1.1 ± 0.3 mg/dL
Triglyceride, LDL (16 to 30 nm) (apoE‐deficient mice [2]): 12.3 ± 4.2 mg/dL
Triglyceride, VLDL (30 to 80 nm) (apoE‐deficient mice [2]): 33.8 ± 7.7 mg/dL
relative surface area of aortic plaque lesions [3]: 31.3±8.9%

Substance: human apoA‐I: Human apoA‐I purchased from Calbiochem, 243–amino acid major HDL protein
concentration adequate for a saturating effect on cholesterol efflux (A172 human glioblastoma; A172 cells): 20 µg/mL
effect of ABCA1 inactivation (probucol) on peptide-mediated cholesterol efflux (A172 human glioblastoma; probucol 10 μmol/L, 20 μg/mL): drastically inhibited
cholesterol efflux in Tangier disease macrophages vs healthy subject [4]: suppressed

Substance: Ac-DWFKAFYDKVAEKFKEAF-NH2 [L‐4F, reference compound]
percentage of probucol‐inhibitable, ABCA1‐specific cholesterol efflux (ABCA1): much more unspecific cholesterol efflux compared with FAMP5

α‐helical conformation (CD spectra) (Circular dichroism): formed strong α‐helical conformations
Substance: H-ALEHLFTLSEKALKALEDLLKKLL-OH [FAMP2]

Substance: H-ATEHLSTLSEKAKPALEDLLKKLL-OH [FAMP4]
α‐helical conformation (CD spectra) (Circular dichroism): but not FAMP4, formed strong α‐helical conformations
